For data set [1], the system named is Mus musculus. Kind of data set: Number of survivors on 30th day at dose 9 mg/kg/day in 10 mice implanted with P388 leukemia cell line; […]. It is filed as functional.
The subject of data set [2] is Mus musculus. Kind of data set: Number of survivors of DBA2 mice on 60th day after inoculation with L1210 leukemia cell line intraperitoneally at a dose of 4 mg/kg/day; 0/10. It is filed as functional. The settings on record: route intraperitoneal.
For data set [3], the system named is Mus musculus. Description: Number of survivors on 60th day at dose 4 mg/kg/day in 10 mice implanted with P388 leukemia cell line; 2/10. It is filed as functional.
For data set [4], the system named is Mus musculus. Kind of data set: Number of survivors on 30th day at dose 3 mg/kg/day in 10 mice implanted with P388 leukemia cell line; 0 /10. It is filed as functional.
Data set [5] has as its system Mus musculus. Kind of data set: Number of survivors on 30th day at dose 4 mg/kg/day in 10 mice implanted with P388 leukemia cell line;5/10. It is filed as functional.
For data set [6], the system named is Mus musculus. Kind of data set: Percent increase in life span at dose 11 mg/kg/day in 10 mice implanted with P388 leukemia cell line. It is filed as functional. In a few lines: (§1)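 Female DBA2 mice inoculated iv on day 0 with 10^4 P388 cells; single iv treatment on day 1 with drug as sulfate salt in physiological saline. Survival followed; %ILS from all deaths and survivors as (T/C × 100) − 100, maximal MST 30 days; survivors counted on days 30 and 60. Most experiments confirmed three times.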

For data set [7], the system named is Mus musculus. Kind of data set: Number of survivors on 30th day at dose 5 mg/kg/day in 10 mice implanted with P388 leukemia cell line; 0 /10. In kind it is functional.
For data set [8], the system named is Mus musculus. Description: Percent increase in life span of BDF1 mice after inoculation with P388 leukemia cells intraperitoneally at a dose of 0.33 mg/kg per day for 1-9 scheduled days. The note with it: P388, ip.
Data set [9] deals with Mus musculus. Kind of data set: Percent increase in life span at dose 60 mg/kg/day in 10 mice implanted with P388 leukemia cell line. In kind it is functional. The method in brief:
as §1

Data set [10] has as its system Mus musculus. Description: Percent increase in life span at dose 55 mg/kg/day in 10 mice implanted with P388 leukemia cell line for 1,5,9 schedule days. In kind it is functional.
Data set [11] deals with Mus musculus. Description: Number of survivors on 60th day at dose 58 mg/kg/day in 10 mice implanted with P388 leukemia cell line; 0/10. It is filed as functional.
The test system of data set [12] is Mus musculus. Kind of data set: Number of survivors of DBA2 mice on 60th day after inoculation with L1210 leukemia cell line intravenously at a dose of 58 mg/kg/day; 0/10. It is filed as functional. The note with it: route intravenous.
For data set [13], the system named is Mus musculus. Kind of data set: Number of survivors on 30th day at dose 60 mg/kg/day in 10 mice implanted with P388 leukemia cell line for 1st scheduled day; 8/10. In kind it is functional.
Data set [14] has as its system Mus musculus. Description: Percent increase in life span of DBA2 mice after inoculation with L1210 leukemia intravenously at a dose of 58 mg/kg per day. It is filed as functional. The settings on record: route intravenous.
Data set [15] relates to Mus musculus. Kind of data set: Number of survivors on 30th day at dose 65 mg/kg/day in 10 mice implanted with P388 leukemia cell line; 7/9. In kind it is functional.
For data set [16], the system named is Mus musculus. Kind of data set: Number of survivors of DBA2 mice on 30th day after inoculation with L1210 leukemia cell line intravenously at a dose of 45 mg/kg/day; 0/10. It is filed as functional. The note with it: route intravenous.
Data set [17] concerns Mus musculus. Kind of data set: Percent increase in life span at dose 50 mg/kg/day in 10 mice implanted with P388 leukemia cell line. In kind it is functional. In a few lines:
as §1

Data set [18] concerns Mus musculus. Description: Number of survivors of DBA2 mice on 30th day after inoculation with L1210 leukemia cell line intravenously at a dose of 70 mg/kg/day; 0/10. It is filed as functional. The note with it: route intravenous.
In data set [19] the test system is Mus musculus. Kind of data set: Number of survivors on 60th day at dose 55 mg/kg/day in 10 mice implanted with P388 leukemia cell line for 1,5,9 scheduled days; 1/10. It is filed as functional.
The subject of data set [20] is Mus musculus. Description: Number of survivors of DBA2 mice on 30th day after inoculation with L1210 leukemia cell line intravenously at a dose of 58 mg/kg/day; 0/10. In kind it is functional. The note with it: route intravenous.
Data set [21] has as its system Mus musculus. Description: Percent increase in life span at dose 58 mg/kg/day in 10 mice implanted with P388 leukemia cell line. It is filed as functional.
The test system of data set [22] is Mus musculus. Kind of data set: Number of survivors on 30th day at dose 58 mg/kg/day in 10 mice implanted with P388 leukemia cell line;2/10. It is filed as functional.
Data set [23] relates to Mus musculus. Kind of data set: Number of survivors of DBA2 mice on 30th day after inoculation with L1210 leukemia cell line intravenously at a dose of 60 mg/kg/day; 0/10. In kind it is functional. The settings on record: route intravenous.
The subject of data set [24] is Mus musculus. Description: Number of survivors of DBA2 mice on 60th day after inoculation with L1210 leukemia cell line intravenously at a dose of 70 mg/kg/day; 0/10. In kind it is functional. The note with it: route intravenous.
Data set [25] has as its system Mus musculus. Kind of data set: Percent increase in life span at dose 56 mg/kg/day in 10 mice implanted with P388 leukemia cell line. In kind it is functional.
Data set [26] concerns Mus musculus. Kind of data set: Number of survivors on 30th day at dose 55 mg/kg/day in 10 mice implanted with P388 leukemia cell line for1,5,9 scheduled days; 2/10. It is filed as functional.
Data set [27] in a line: Acute iv toxicity against Swiss strain of 100 mice after 8 doses of injection. It is filed as organism-based. The note with it: mouse, in vivo.
Data set [28] has as its system Mus musculus. Description: Number of survivors on 30th day at dose 3 mg/kg/day in 9 mice implanted with P388 leukemia cell line; 0/10. It is filed as functional.
The subject of data set [29] is Mus musculus. Kind of data set: Number of survivors on 30th day at dose 3 mg/kg/day in 10 mice implanted with P388 leukemia cell line; 0/9. It is filed as functional.
In data set [30] the test system is Mus musculus. Kind of data set: Number of survivors of DBA2 mice on 30th day after inoculation with L1210 leukemia cell line intraperitoneally at a dose of 2.5 mg/kg/day; 0/10. In kind it is functional. The settings on record: route intraperitoneal.
Data set [31] has as its system Mus musculus. Description: Percent increase in life span at dose 6 mg/kg/day in 10 mice implanted with P388 leukemia cell line for 1st schedule day. It is filed as functional.
Data set [32] concerns Mus musculus. Description: Number of survivors on 60th day at dose 6 mg/kg/day in 9 mice implanted with P388 leukemia cell line; 0/10. In kind it is functional.
The subject of data set [33] is Mus musculus. Description: Number of survivors on 60th day at dose 1 mg/kg/day in 10 mice implanted with P388 leukemia cell line; 0/10. It is filed as functional.
Data set [34] has as its system Mus musculus. Kind of data set: Number of survivors of DBA2 mice on 60th day after inoculation with L1210 leukemia cell line intravenously at a dose of 2 mg/kg/day; 0/10. In kind it is functional. The note with it: route intravenous.
Data set [35] deals with Mus musculus. Description: Number of survivors of DBA2 mice on 60th day after inoculation with L1210 leukemia cell line intravenously at a dose of 5.5 mg/kg/day; 0/10. In kind it is functional. The note with it: route intravenous.
Data set [36] concerns Mus musculus. Kind of data set: Number of survivors of DBA2 mice on 60th day after inoculation with L1210 leukemia cell line intravenously at a dose of 1.5 mg/kg/day; 0/10. It is filed as functional. The note with it: route intravenous.
In data set [37] the test system is Mus musculus. Kind of data set: Number of survivors on 30th day at dose 1.5 mg/kg/day in 10 mice implanted with P388 leukemia cell line; 0/10. It is filed as functional.
The test system of data set [38] is Mus musculus. Kind of data set: Number of survivors of DBA2 mice on 60th day after inoculation with L1210 leukemia cell line intraperitoneally at a dose of 0.22 mg/kg/day; 0/10. In kind it is functional. The note with it: route intraperitoneal.
For data set [39], the system named is Mus musculus. Description: Percent increase in life span at dose 1.5 mg/kg/day in 10 mice implanted with P388 leukemia cell line. In kind it is functional.
The subject of data set [40] is Mus musculus. Description: Percent increase in life span of BDF1 mice after inoculation with P388 leukemia intraperitoneally at a dose of 2.7 mg/kg per day. The settings on record: P388, ip.
In data set [41] the test system is Mus musculus. Kind of data set: Number of survivors of DBA2 mice on 30th day after inoculation with L1210 leukemia cell line intravenously at a dose of 2 mg/kg/day; 0/10. It is filed as functional. The settings on record: route intravenous.

Structures are written as SMILES.

As to `CC[C@]1(O)C[C@@H]2CN(CCc3c([nH]c4ccccc34)[C@@](C(=O)OC)(c3cc4c(cc3OC)N(C)[C@H]3[C@@](O)(C(=O)OC)[C@H](OC(C)=O)[C@]5(CC)C=CCN6CC[C@]43[C@@H]65)C2)C1` [VINBLASTINE], the Survivors came to 1 in the data set on Mus musculus [1]; 0 in the data set with Mus musculus [2]; 2 in the data set on Mus musculus [3]; 0 in the data set on Mus musculus [4]; 5 with Mus musculus [5]; 0 with Mus musculus [7]. Further, the ILS at 11 mg/kg/day in the data set on Mus musculus [6] was -40%. In addition, the ILS at 0.33 mg/kg/day with Mus musculus [8] came out at 74%.
As to `CCOC(=O)[C@H](Cc1c[nH]c2ccccc12)NC(=O)[C@@]1(O)[C@H](O)[C@]2(CC)C=CCN3CC[C@@]4(c5cc([C@@]6(C(=O)OC)C[C@H]7C[N@](CCc8c6[nH]c6ccccc86)C[C@](O)(CC)C7)c(OC)cc5N(C)[C@@]14C)[C@@H]32`, the ILS at 60 mg/kg/day in the data set on Mus musculus [9] was > 178%. In addition, the ILS at 55 mg/kg/day in the data set with Mus musculus [10] was > 426%. Further, the Survivors in the data set with Mus musculus [11] was 0; with Mus musculus [12], 0; with Mus musculus [13], 8; in the data set on Mus musculus [15], 7; in the data set on Mus musculus [16] it was 0; in the data set on Mus musculus [18], 0. For the same compound, the Survivors with Mus musculus [19] amounted to 1; in the data set on Mus musculus [20] it was 0; in the data set on Mus musculus [22] it was 2; in the data set on Mus musculus [23], 0; in the data set on Mus musculus [24], 0; in the data set with Mus musculus [26], 2. The ILS at 58 mg/kg/day in the data set on Mus musculus [14] worked out at 48.7%; in the data set with Mus musculus [21] it was 122%. In the data set with Mus musculus [17], the ILS at 50 mg/kg/day was > 161%. The ILS at 56 mg/kg/day in the data set on Mus musculus [25] turned out to be 113%.
Usually LD50 stands for the dose expected to kill half of the subjects tested. A higher LD50 goes with lower toxicity. In the case of `CC[C@]1(O)C[C@@H]2CN(CCc3c([nH]c4ccccc34)[C@@](C(=O)OC)(c3cc4c(cc3OC)N(C)[C@H]3[C@@](O)(C(N)=O)[C@H](O)[C@]5(CC)C=CCN6CC[C@]43[C@@H]65)C2)C1` [VINDESINE], the LD50 in [27] was 13.8 mg/kg. Also, the Survivors with Mus musculus [28], in the data set on Mus musculus [29] and in the data set on Mus musculus [30] was 0 in each case.
For `CCOC(=O)[C@@H](NC(=O)[C@@]1(O)[C@H](O)[C@]2(CC)C=CCN3CC[C@@]4(c5cc([C@@]6(C(=O)OC)C[C@H]7C[N@](CCc8c6[nH]c6ccccc86)C[C@](O)(CC)C7)c(OC)cc5N(C)[C@@]14C)[C@@H]32)[C@@H](C)CC`, the ILS at 6 mg/kg/day in the data set on Mus musculus [31] turned out to be 74%. Moreover, the Survivors in the data set with Mus musculus [32] turned out to be 0.
On to `CC[C@]1(O)C[C@H]2CN(CCc3c([nH]c4ccccc34)[C@@](C(=O)OC)(c3cc4c(cc3OC)N(C=O)[C@H]3[C@@](O)(C(=O)OC)[C@H](OC(C)=O)[C@]5(CC)C=CCN6CC[C@]43[C@@H]65)C2)C1` [VINCRISTINE], for which the Survivors in the data set on Mus musculus [33], in the data set with Mus musculus [34], with Mus musculus [35], in the data set on Mus musculus [36], in the data set on Mus musculus [37] and in the data set with Mus musculus [38] was 0 in each case. Also, the Survivors in the data set with Mus musculus [41] was determined as 0. Besides, in the data set on Mus musculus [39], the ILS at 1.5 mg/kg/day came out at 20.8%. Further, the ILS at 2.7 mg/kg/day in the data set on Mus musculus [40] amounted to 64%.

The record behind these values is ChEMBL document CHEMBL1122917, “Vinblastin-23-oyl amino acid derivatives: chemistry, physicochemical data, toxicity, and antitumor activities against P388 and L1210 leukemias” (J Med Chem, 1985).
